Legend:
KB [1] = experiment: Growth inhibition of human KB cells at 10 uM after 48 hrs by SRB assay; format: functional; details: read-out: GI
How it was run: (§1)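 Exponentially growing cells at 1–2.5 ×10⁴ cells/mL, in humidified 5% CO₂, were seeded into 96-well plates. After 24 h, medium containing compound at various concentrations was added, and cells were incubated 48 h. Controls received RPMI-1640 medium only. Viable cell number was read by MTT at 570 nm for HL-60, and by SRB at 540 nm for Bel-7402, BGC-823 and KB.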

Bel-7402 [2] = experiment: Growth inhibition of human Bel7402 cells at 10 uM after 48 hrs by SRB assay; format: functional; details: Bel-7402, 48 h, read-out: GI; how it was run: as §1
HL-60 = experiment: Growth inhibition of human HL60 cells at 10 uM after 48 hrs by MTT assay; format: functional; details: HL-60, 48 h, read-out: GI; how it was run: as §1
BGC-823 [3] = experiment: Growth inhibition of human BGC823 cells at 10 uM after 48 hrs by SRB assay; format: functional; details: BGC-823, 48 h, read-out: GI; how it was run: as §1
BGC-823 [4] = experiment: Antitumor activity against human BGC823 cells after 48 hrs by SRB assay; format: functional, cell-based; details: BGC-823, 48 h; how it was run: as §1
KB [5] = experiment: Antitumor activity against human KB cells after 48 hrs by SRB assay; format: functional, cell-based; how it was run: as §1
Bel-7402 [6] = experiment: Antitumor activity against human Bel7402 cells after 48 hrs by SRB assay; format: functional, cell-based; details: Bel-7402, 48 h; how it was run: as §1

| Structure (SMILES) | inhibition of growth at 10 µM (KB [1]) | inhibition of growth at 10 µM (Bel-7402 [2]) | inhibition of growth at 10 µM (HL-60) | inhibition of growth at 10 µM (BGC-823 [3]) | IC50 (BGC-823 [4]) | IC50 (KB [5]) | IC50 (Bel-7402 [6]) |
| --- | --- | --- | --- | --- | --- | --- | --- |
| COc1ccccc1C(=O)N/N=C/c1ccc(-c2ccc(F)cc2F)o1 | 10.1% | 1.69% | 7.77% | 35.9% | – | – | – |
| O=C(N/N=C/c1ccc(-c2ccccc2F)o1)c1ccc(Cl)cc1 | 4.62% | 2.96% | 6.13% | 31.5% | – | – | – |
| O=C(N/N=C/c1ccc(-c2ccc(F)cc2)o1)c1ccccc1O | 84.6% | 81.6% | -2.08% | 71.5% | 9.5 µM | 39 µM | 15.2 µM |
| O=C(N/N=C/c1ccc(-c2ccc(Cl)cc2)o1)c1ccccc1 | 3.2% | -7.17% | 15.1% | 19.4% | – | – | – |
| O=C(N/N=C/c1ccc(-c2ccc(F)cc2F)o1)c1ccccc1O | 61.8% | 63.4% | -9.5% | 68.4% | 46.6 µM | 55.3 µM | 19.3 µM |
| Cc1cccc(C(=O)N/N=C/c2ccc(-c3ccccc3[N+](=O)[O-])o2)c1 | 5.9% | 5.67% | 6.25% | 36.1% | – | – | – |
| O=C(N/N=C/c1ccc(-c2cccc(F)c2)o1)c1ccc(Br)cc1 | 26% | 28.2% | 25.9% | 46.7% | – | – | – |
| COc1ccccc1/C=N/NC(=O)c1ccc(-c2ccc(F)cc2F)o1 | 59.5% | 53.1% | 27.4% | 66.8% | 81.6 µM | > 40 µM | 24.6 µM |
| O=C(N/N=C/c1ccc(Cl)cc1)c1ccc(-c2ccccc2F)o1 | 11.3% | 16.9% | 6.49% | 32.6% | – | – | – |
| O=C(N/N=C/c1ccccc1O)c1ccc(-c2ccc(F)cc2)o1 | 53.9% | 40% | 13.1% | 74% | 180 µM | > 40 µM | 50.3 µM |
| O=C(N/N=C/c1ccccc1)c1ccc(-c2ccc(Cl)cc2)o1 | 17% | 2.28% | 25.8% | 33.7% | – | – | – |
| O=C(N/N=C/c1ccccc1O)c1ccc(-c2ccc(F)cc2F)o1 | 75.2% | 91.8% | 43.1% | 79.1% | 9.6 µM | > 40 µM | 8.3 µM |
| Cc1cccc(/C=N/NC(=O)c2ccc(-c3ccccc3[N+](=O)[O-])o2)c1 | 10.3% | 6.66% | 9.54% | 31.4% | – | – | – |
| O=C(N/N=C/c1ccccc1Cl)c1ccc(-c2ccc(F)cc2)o1 | 19.3% | 4.81% | -3.22% | 32% | – | – | – |
| O=C(N/N=C/c1ccc(O)cc1)c1ccc(-c2ccc(F)cc2)o1 | 11% | 10.6% | 1.07% | 46.3% | – | – | – |
| O=C(N/N=C/c1cccc(Br)c1)c1ccc(-c2ccccc2F)o1 | 26.5% | 12.5% | 27.6% | 43.6% | – | – | – |
| COc1cccc2c1C(=O)c1c(O)c3c(c(O)c1C2=O)C[C@@](O)(C(=O)CO)C[C@@H]3O[C@H]1C[C@H](N)[C@H](O)[C@H](C)O1 [DOXORUBICIN] | – | – | – | – | 4.8 µM | 5.8 µM | 5 µM |

Reference: ChEMBL document CHEMBL1777725, “New class of potent antitumor acylhydrazone derivatives containing furan” (Eur J Med Chem, 2010)
